According to ChEMBL document CHEMBL5058577, “EUbOPEN Chemogenomics Library 2 (Multiplex)” (2022):

System: HEK-293T
Experiment: Multiplex assay against HEK293T
Assay type: toxicity, cell-based
Details: human
Method in brief: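 Cells stained live at seeding with Hoechst33342, BioTracker Green Microtubule Cytoskeleton Dye, MitoTracker Red and Annexin V Alexa Fluor 680 were imaged on a CQ1 microscope at 37°C and 5% CO2 after compound addition. Their classification by CellPathfinder machine-learning gating ran from Hoechst high-intensity objects versus normal cells, to healthy, pyknosed or fragmented nuclei among normal cells, to mitotic or apoptotic among pyknosed cells. Tubulin, mitochondrial-mass and membrane-permeability phenotypes are per cents of healthy-nucleus cells.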

[1] = 12 h, 1 µM, compound concentration 1 uM, replicate 1
[2] = 12 h, 1 µM, compound concentration 1 uM, replicate 2
[3] = 12 h, 10 µM, compound concentration 10 uM, replicate 1
[4] = 12 h, 10 µM, compound concentration 10 uM, replicate 2
[5] = 24 h, 1 µM, compound concentration 1 uM, replicate 1
[6] = 24 h, 1 µM, compound concentration 1 uM, replicate 2
[7] = 24 h, 10 µM, compound concentration 10 uM, replicate 1
[8] = 24 h, 10 µM, compound concentration 10 uM, replicate 2
[9] = 48 h, 1 µM, compound concentration 1 uM, replicate 1
[10] = 48 h, 1 µM, compound concentration 1 uM, replicate 2
[11] = 48 h, 10 µM, compound concentration 10 uM, replicate 1
[12] = 48 h, 10 µM, compound concentration 10 uM, replicate 2

`N[C@@]1(C(=O)O)CO[C@H]2[C@H](C(=O)O)[C@H]21` [LY-379268] was tested, and the “Population Apoptotic (%)” value [1] was 40%, the “Population Fragmented Nuclei (%)” value [1] was 6% and the “Population Healthy Nuclei (%)” value [1] was 81%. The “Population Hoechst High Intensity Objects (%)” value [1] was 5%, the “Population Membrane Permeable-Phenotype (%)” value [1] was 0% and the “Population Mitochondria Different-Phenotype (%)” value [1] was 38%. For the same compound, the “Population Mitotic Cells (%)” value [1] was 60%, the “Population Normal (%)” value [1] was 94% and the “Population Pyknosed Nuclei (%)” value [1] was 12%. The “Population Tubulin-Different-Phenotype (%)” value [1] was 26%, the “Total Cell Count” value [1] was 396 and the “Population Apoptotic (%)” value [2] was 42%. The “Population Healthy Nuclei (%)” value [2] was 80%, the “Population Hoechst High Intensity Objects (%)” value [2] was 10% and the “Population Membrane Permeable-Phenotype (%)” value [2] was 1%. For the same compound, the “Population Mitochondria Different-Phenotype (%)” value [2] was 57%, the “Population Mitotic Cells (%)” value [2] was 57% and the “Population Normal (%)” value [2] was 89%. The “Population Tubulin-Different-Phenotype (%)” value [2] was 18%, the “Total Cell Count” value [2] was 411 and the “Population Apoptotic (%)” value [3] was 27%. For the same compound, the “Population Fragmented Nuclei (%)” value [3] was 10%, the “Population Healthy Nuclei (%)” value [3] was 78% and the “Population Hoechst High Intensity Objects (%)” value [3] was 8%. For the same compound, the “Population Membrane Permeable-Phenotype (%)” value [3] was 0%, the “Population Mitochondria Different-Phenotype (%)” value [3] was 33% and the “Population Mitotic Cells (%)” value [3] was 72%. The “Population Normal (%)” value [3] was 91%, the “Population Pyknosed Nuclei (%)” value [3] was 10% and the “Population Tubulin-Different-Phenotype (%)” value [3] was 31%. The “Total Cell Count” value [3] was 437, the “Population Apoptotic (%)” value [4] was 52% and the “Population Fragmented Nuclei (%)” value [4] was 8%. The “Population Healthy Nuclei (%)” value [4] was 79%, the “Population Hoechst High Intensity Objects (%)” value [4] was 7% and the “Population Mitochondria Different-Phenotype (%)” value [4] was 51%. The “Population Mitotic Cells (%)” value [4] was 47%, the “Population Normal (%)” value [4] was 92% and the “Population Pyknosed Nuclei (%)” value [4] was 12%. For the same compound, the “Population Tubulin-Different-Phenotype (%)” value [4] was 18%, the “Total Cell Count” value [4] was 380 and the “Population Apoptotic (%)” value [5] was 30%. For the same compound, the “Population Fragmented Nuclei (%)” value [5] was 8%, the “Population Healthy Nuclei (%)” value [5] was 79% and the “Population Hoechst High Intensity Objects (%)” value [5] was 2%. The “Population Membrane Permeable-Phenotype (%)” value [5] was 0%, the “Population Mitochondria Different-Phenotype (%)” value [5] was 21% and the “Population Mitotic Cells (%)” value [5] was 70%. The “Population Normal (%)” value [5] was 97%, the “Population Pyknosed Nuclei (%)” value [5] was 11% and the “Population Tubulin-Different-Phenotype (%)” value [5] was 20%. For the same compound, the “Total Cell Count” value [5] was 517, the “Population Apoptotic (%)” value [6] was 29% and the “Population Fragmented Nuclei (%)” value [6] was 7%. The “Population Healthy Nuclei (%)” value [6] was 83%, the “Population Hoechst High Intensity Objects (%)” value [6] was 7% and the “Population Mitochondria Different-Phenotype (%)” value [6] was 31%. For the same compound, the “Population Normal (%)” value [6] was 92%, the “Population Pyknosed Nuclei (%)” value [6] was 9% and the “Population Tubulin-Different-Phenotype (%)” value [6] was 13%. For the same compound, the “Total Cell Count” value [6] was 481, the “Population Apoptotic (%)” value [7] was 36% and the “Population Fragmented Nuclei (%)” value [7] was 10%. The “Population Healthy Nuclei (%)” value [7] was 79%, the “Population Hoechst High Intensity Objects (%)” value [7] was 6% and the “Population Membrane Permeable-Phenotype (%)” value [7] was 0%. For the same compound, the “Population Mitochondria Different-Phenotype (%)” value [7] was 24%, the “Population Mitotic Cells (%)” value [7] was 63% and the “Population Normal (%)” value [7] was 93%. For the same compound, the “Population Pyknosed Nuclei (%)” value [7] was 9%, the “Population Tubulin-Different-Phenotype (%)” value [7] was 15% and the “Total Cell Count” value [7] was 551. The “Population Apoptotic (%)” value [8] was 43%, the “Population Fragmented Nuclei (%)” value [8] was 8% and the “Population Healthy Nuclei (%)” value [8] was 82%. The “Population Hoechst High Intensity Objects (%)” value [8] was 8%, the “Population Mitochondria Different-Phenotype (%)” value [8] was 39% and the “Population Mitotic Cells (%)” value [8] was 56%. For the same compound, the “Population Normal (%)” value [8] was 91%, the “Total Cell Count” value [8] was 470 and the “Population Apoptotic (%)” value [9] was 26%. The “Population Fragmented Nuclei (%)” value [9] was 13%, the “Population Healthy Nuclei (%)” value [9] was 79% and the “Population Hoechst High Intensity Objects (%)” value [9] was 3%. The “Population Membrane Permeable-Phenotype (%)” value [9] was 1%, the “Population Mitochondria Different-Phenotype (%)” value [9] was 15% and the “Population Mitotic Cells (%)” value [9] was 73%. The “Population Normal (%)” value [9] was 97%, the “Population Pyknosed Nuclei (%)” value [9] was 6% and the “Population Tubulin-Different-Phenotype (%)” value [9] was 9%. For the same compound, the “Total Cell Count” value [9] was 866, the “Population Apoptotic (%)” value [10] was 33% and the “Population Fragmented Nuclei (%)” value [10] was 10%. For the same compound, the “Population Healthy Nuclei (%)” value [10] was 81%, the “Population Hoechst High Intensity Objects (%)” value [10] was 7% and the “Population Membrane Permeable-Phenotype (%)” value [10] was 0%. The “Population Mitochondria Different-Phenotype (%)” value [10] was 22%, the “Population Mitotic Cells (%)” value [10] was 66% and the “Population Normal (%)” value [10] was 92%. The “Population Pyknosed Nuclei (%)” value [10] was 7%, the “Population Tubulin-Different-Phenotype (%)” value [10] was 14% and the “Total Cell Count” value [10] was 611. For the same compound, the “Population Apoptotic (%)” value [11] was 24%, the “Population Fragmented Nuclei (%)” value [11] was 16% and the “Population Healthy Nuclei (%)” value [11] was 75%. For the same compound, the “Population Hoechst High Intensity Objects (%)” value [11] was 4%, the “Population Membrane Permeable-Phenotype (%)” value [11] was 1% and the “Population Mitochondria Different-Phenotype (%)” value [11] was 18%. For the same compound, the “Population Mitotic Cells (%)” value [11] was 75%, the “Population Normal (%)” value [11] was 95% and the “Population Pyknosed Nuclei (%)” value [11] was 7%. For the same compound, the “Population Tubulin-Different-Phenotype (%)” value [11] was 10%, the “Total Cell Count” value [11] was 781 and the “Population Apoptotic (%)” value [12] was 25%. The “Population Fragmented Nuclei (%)” value [12] was 11%, the “Population Healthy Nuclei (%)” value [12] was 80% and the “Population Membrane Permeable-Phenotype (%)” value [12] was 0%. For the same compound, the “Population Mitochondria Different-Phenotype (%)” value [12] was 19%, the “Population Tubulin-Different-Phenotype (%)” value [12] was 9% and the “Total Cell Count” value [12] was 689.
